Data: ChEMBL document CHEMBL1153438, “Synthesis and biological evaluation of novel conjugates of podophyllotoxin and 5-FU as antineoplastic agents” (Bioorg Med Chem, 2009)
pIC50: −log10 of the molar value. Activity calls are given as the source filed them. The calls are words filed in the database; no cut-off is given here.

Tests used:
K562 = test: Cytotoxicity against human K562 cells after 48 hrs by MTT assay; format: functional, cell-based; settings: K562, 48 h
Procedure, shortened: (§1)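 MTT assay in HL-60 and K562 leukemia cells. Cells were seeded at 6000–10,000 per well, then treated in triplicate with a concentration gradient for 48 h at 37 °C. IC50 was taken from the dose–response curve as the average of triplicates.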

AGS = test: Cytotoxicity against human AGS cells after 72 hrs by SRB method; format: functional, cell-based
Procedure, shortened: (§2)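 SRB assay in AGS and A549 solid tumour cells. Cells were seeded at 6000–10,000 per well, then exposed in triplicate to a concentration gradient for 72 h at 37 °C. IC50 was read from the dose–response curve as the average of triplicates.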

HL-60 = test: Cytotoxicity against human HL60 cells after 48 hrs by MTT assay; format: functional, cell-based; settings: HL-60, 48 h; procedure, shortened: as §1
A549 = test: Cytotoxicity against human A549 cells after 72 hrs by SRB method; format: functional, cell-based; settings: A549, 72 h; procedure, shortened: as §2
[1] = Octanol-water partition coefficient, log P of the compound; format: physicochemical
Procedure, shortened: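 Octanol–water partition coefficient; each reported P is the average of three measurements.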

Calf thymus DNA = test: Binding affinity to calf thymus DNA after 24 hrs by circular dichroism; format: nucleic-acid assay; settings: Bos taurus
Procedure, shortened: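 CT DNA dissolved and annealed in 10 mM PBS pH 7.2, then mixed with compound at 0, 10, 20 or 50 µg/mL. Mixtures were incubated 24 h at 37 °C in the dark. CD spectra were recorded from 200–320 nm in 1 cm quartz cells, with compound-only solutions in PBS as blanks.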

Plasma [2] = test: Metabolic stability in human plasma at 1 ug/ml within 24 hrs; format: ADME, cell-free
Procedure, shortened: (§3)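 Compound (100 µg/mL stock in acetonitrile, 1.0 mL) was added to 4.0 mL preincubated human plasma, mouse plasma or pH 7.4 phosphate buffer and held at 37 °C. Protein was precipitated with cold acetonitrile and the sample centrifuged. Supernatant was analysed by C18 HPLC with CH3CN/H2O 45:55 at 1.0 mL/min.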

Plasma [3] = test: Metabolic stability in mouse plasma at 1 ug/ml after 2 hrs; format: ADME, cell-free; procedure, shortened: as §3
[4] = Stability at pH 7.4 PBS at 1 ug/ml within 8 hrs; format: physicochemical; settings: buffer, pH 7.4, 8 h; procedure, shortened: as §3
[5] = Stability at pH 7.4 PBS at 1 ug/ml after 8 hrs; format: physicochemical; settings: buffer, pH 7.4, 8 h; procedure, shortened: as §3

| Compound | pIC50 (K562) | pIC50 (AGS) | pIC50 (HL-60) | pIC50 (A549) | logP [1] | Activity (Calf thymus DNA) | Stability (Plasma [2]) | Stability (Plasma [3]) | Stability [4] | Stability [5] |
| --- | --- | --- | --- | --- | --- | --- | --- | --- | --- | --- |
| COc1cc([C@@H]2c3cc4c(cc3[C@@H](N[C@H](C(=O)OCCCn3cc(F)c(=O)[nH]c3=O)C(C)C)[C@H]3COC(=O)[C@H]23)OCO4)cc(OC)c1O | 4.87 | 4.20 | 5.24 | 5.72 | 0.34 | – | – | – | – | – |
| COc1cc([C@@H]2c3cc4c(cc3[C@@H](N[C@@H](CC(C)C)C(=O)OCCCCn3cc(F)c(=O)[nH]c3=O)[C@H]3COC(=O)[C@H]23)OCO4)cc(OC)c1O | 5.28 | 4.46 | 6.14 | > 8.00 | 0.35 | – | – | – | – | – |
| COc1cc([C@@H]2c3cc4c(cc3[C@H](O)[C@H]3COC(=O)[C@H]23)OCO4)cc(OC)c1OC [PODOFILOX] | < 4.00 | 4.29 | 5.56 | 5.13 | 0.69 | – | – | – | – | – |
| COc1cc([C@@H]2c3cc4c(cc3[C@@H](N[C@@H](Cc3ccccc3)C(=O)OCCCCn3cc(F)c(=O)[nH]c3=O)[C@H]3COC(=O)[C@H]23)OCO4)cc(OC)c1O | 5.04 | 4.63 | 6.38 | 6.52 | 0.43 | – | – | – | – | – |
| COc1cc([C@@H]2c3cc4c(cc3[C@@H](N[C@@H](Cc3ccccc3)C(=O)OCCCn3cc(F)c(=O)[nH]c3=O)[C@H]3COC(=O)[C@H]23)OCO4)cc(OC)c1O | 5.24 | 4.63 | 6.51 | 6.32 | 0.65 | – | – | – | – | – |
| COc1cc([C@@H]2c3cc4c(cc3[C@@H](N[C@@H](CCSC)C(=O)OCCCn3cc(F)c(=O)[nH]c3=O)[C@H]3COC(=O)[C@H]23)OCO4)cc(OC)c1O | 5.06 | 4.61 | 6.00 | 6.54 | 0.23 | – | – | – | – | – |
| COc1cc([C@@H]2c3cc4c(cc3[C@@H](N[C@@H](CC(C)C)C(=O)OCCCn3cc(F)c(=O)[nH]c3=O)[C@H]3COC(=O)[C@H]23)OCO4)cc(OC)c1O | 5.02 | 4.23 | 6.89 | 8.00 | 0.33 | – | – | – | – | – |
| O=c1[nH]cc(F)c(=O)[nH]1 [FLUOROURACIL] | < 4.00 | < 4.00 | – | – | – | – | – | – | – | – |
| COc1cc([C@@H]2c3cc4c(cc3[C@@H](N[C@@H](C)C(=O)OCCCn3cc(F)c(=O)[nH]c3=O)[C@H]3COC(=O)[C@H]23)OCO4)cc(OC)c1O | 4.71 | 4.39 | 4.65 | 5.59 | -0.07 | – | – | – | – | – |
| COc1cc([C@@H]2c3cc4c(cc3[C@@H](N[C@@H](Cc3ccccc3)C(=O)OCCCCCn3cc(F)c(=O)[nH]c3=O)[C@H]3COC(=O)[C@H]23)OCO4)cc(OC)c1O | 4.88 | 4.41 | 7.40 | > 8.00 | 0.29 | Active | Stable | Unstable | Stable | Unstable |
| COc1cc([C@@H]2c3cc4c(cc3[C@@H](N[C@@H](CC(C)C)C(=O)OCCCCCn3cc(F)c(=O)[nH]c3=O)[C@H]3COC(=O)[C@H]23)OCO4)cc(OC)c1O | 5.22 | 4.63 | 6.51 | 6.28 | 0.51 | – | – | – | – | – |
| COc1cc([C@@H]2c3cc4c(cc3[C@@H](N[C@@H](Cc3ccc(O)cc3)C(=O)OCCCn3cc(F)c(=O)[nH]c3=O)[C@H]3COC(=O)[C@H]23)OCO4)cc(OC)c1O | 4.54 | 3.94 | 4.58 | 4.66 | 0.07 | – | – | – | – | – |
| COc1cc([C@@H]2c3cc4c(cc3[C@@H](N[C@H](C(=O)OCCCn3cc(F)c(=O)[nH]c3=O)[C@@H](C)O)[C@H]3COC(=O)[C@H]23)OCO4)cc(OC)c1O | 4.51 | 3.85 | 4.63 | 5.16 | -0.12 | – | – | – | – | – |
| CC[C@H](C)[C@H](N[C@@H]1c2cc3c(cc2[C@@H](c2cc(OC)c(O)c(OC)c2)[C@H]2C(=O)OC[C@@H]21)OCO3)C(=O)OCCCn1cc(F)c(=O)[nH]c1=O | 5.29 | 4.25 | 6.62 | 6.74 | 0.59 | – | – | – | – | – |
